# Experimental data: the array DNA melting data of Ke et al. (doi:10.1101/2024.01.08.574731)
# Columns and labels:
# [1] = folding enthalpy; higher = less favourable; fluorescence melt of hairpins on a sequencing array, two-state fit; settings: sodium 0.088 M
# Method in brief: (§1)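 Folding enthalpy and melting temperature come from bootstrapped two-state fits to Cy3 fluorescence of library hairpins carrying annealed Cy3 and quencher oligos on a sequenced MiSeq flow cell. Imaging was done in 50 mM Na-HEPES pH 8.0, 25 mM NaCl, stepping by 2.5 °C up to 60 °C, and signals were normalised to pre-quench Cy3 and to control constructs. Results of four replicates were combined by inverse variance, and fitted temperatures were raised by 9.35 °C to match UV melts.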
# [2] = melting temperature; fluorescence melt of hairpins on a sequencing array, two-state fit, raised by 9.35 °C to match UV melts; settings: sodium 0.088 M
# Method in brief: as §1
Sequence,folding enthalpy [1] [kcal/mol],Tm [2] [°C]
GTCAGAGGAAACCCTGAC (((((.(....).))))),-32.4,43.8
GCCCAGCGAAAGCAAGGC (((..((....))..))),-18.5,56.9
CGTCGTCGGAAACGAACG (((..(((....)))))),-24.9,48.8
GTACGCGAAAGCGTCTAC ((((((....)))..))),-7.82,39.9
GCCATAACGAAAGTTGGC (((..(((....)))))),-30.9,49.3
GATCGTAGGCACGATC ((((((....)))))),-37,54.2
GGCTCGGGAAACTGGGCC (((.(.(....).).))),-36.7,48.9
GACTCCCCGAAAGGGGTC (((..(((....)))))),-7.79,31.4
GCACTGCGAAAGCTGAGC ((.(.((....)).).)),-20.5,49.2
GGAAGGGAAACCTTCC ((((((....)))))),-38,55.2
GAGTACGAAAGTACCCTC ((((((....)))..))),-13.2,38.6
GGGTTGTCGAAAGACCCC (((..(((....)))))),-20.5,42.7
GTATACTCGAAAGAGTAC (((..(((....)))))),-11.6,35
GTAGTCGAAAGACATAC ((((((....))).))),-16.2,35.2
GCTTTGCGAAAGCACAGC (((.(((....))).))),-47.5,50.7
GTCCACCCGAAAGGGGAC (((..(((....)))))),-18.5,47
GCATTAGAAATAATGC ((((((....)))))),-24.5,48.2
GGCAGGGAAACCTGCC ((((((....)))))),-30.2,69.3
GATCCGTAGTCGGATC ((((((....)))))),-36,57
CGCCCGGAAACGGTCGCG ((((((....)))..))),-21.2,50.1
CGTGGGCGGAAACGCACG (((..(((....)))))),-13.4,53.1
GATCCGTACTCGGATC ((((((....)))))),-37.9,58.7
GATCCCATGCGGGATC ((((((....)))))),-34,60.6

Sequence,folding enthalpy [1] [kcal/mol],Tm [2] [°C]
CGCTACGGAAACGTTGCG (((.(((....))).))),-38.7,56.3
GCGCGTCCGAAAGGACGC (((..(((....)))))),-5.6,67.3
GATCTCCGCTGAGATC ((((((....)))))),-32.5,53.1
GCGGGCTGCCGC ((((....)))),-19.5,60.9
GCGCCCGAAAGGGCCGC ((((((....))).))),-11.5,68
CGAATCGGAAACGACTCG (((.(((....))).))),-36.2,42.1
GCCAAGGGAAACCCTGGC ((((.((....)).)))),-31.9,52.2
GTATCCGAAAGGATAC ((((((....)))))),-35.1,65.8
GATCCAACCCTGGATC ((((((....)))))),-29,48.3
GATCGTTGTCACGATC ((((((....)))))),-40.9,54.9
GGGTAAGCGAAAGCTCCC (((..(((....)))))),-20.6,47.8
GGGCCGGCGAAAGCCCCC (((..(((....)))))),-11.2,51
GTTTCCGAAAGGAAGAAC ((((((....)))..))),-11.1,30.9
GGTCGGCGAAAGCCTACC (((.(((....))).))),-25.9,53.5
GATCCCTTGGGGATC ((((((...)))))),-33,60.1
GTACTACGAAAGTAATAC (((.(((....))).))),-15.2,29.8
GCTATGCGAAAGCACCGC ((..(((....)))..)),-8.22,31.9
GCGGGTGCCGC ((((...)))),-23.3,55.9
GAGAGTGGAAACGCTCTC (((((.(....).))))),-36.8,51.7
GAATCCGAAAGGATATTC ((((((....)))..))),-13.1,33.6
GATCCAGTGCTGGATC ((((((....)))))),-47.8,52.8
GCGAACCATCGC ((((....)))),-18.7,47.7
GGACGCGAAAGCGCTTCC ((((((....)))..))),-13.2,47.5

Sequence,folding enthalpy [1] [kcal/mol],Tm [2] [°C]
GAGAAGCGAAAGCTACTC (((.(((....))).))),-28.8,49.9
GAATTGCGAAAGCACTTC (((.(((....))).))),-21.1,40.7
GCGAACCGAAAGGTACGC (((.(((....))).))),-45.7,64.3
GCGGGCCCCGC ((((...)))),-22.2,62.2
GGCCACGAAAGTGATGCC ((((((....)))..))),-27.6,51
GATCATCCGGATGATC ((((((....)))))),-52.5,54.8
GATCCGTGCACGGATC ((((((....)))))),-40.3,66.5
GGTGTCGGAAACGACGCC ((.((((....)))).)),-28.6,64.5
GTTAACGGAAACGTTAAC (((((((....))))))),-42.3,56.9
GCTGAGCGAAAGCTACGC ((..(((....)))..)),-16.3,44.4
GGTCGGCGAAAGCCCACC (((.(((....))).))),-21.7,46.9
GCCTACGGAAACGTAGAC (.(((((....))))).),-18.1,41.8
GGGAGACGAAAGTCCCCC (((.(((....))).))),-28.8,58.8
GTAGACCGAAAGGTGTAC (((.(((....))).))),-36.3,50.8
TAATCGAAAGATTA (((((....))))),-15.2,38.9
GACTGTGGAAACGTAGTC ((((..(....)..)))),-17.5,34.8
GCGGACGAAAGTCTCCGC ((((((....)))..))),-25.7,51.3
GCATCGCGAAAGCGAAGC ((.((((....)))).)),-19.1,61.3
GCATAAGGAAACCTATGC (((((.(....).))))),-27.1,39.2
GTGACCGGAAACGATCAC ((((.((....)).)))),-39.6,46.6
GAAAGCGAAAGCTCTTTC ((((((....)))..))),-16.7,38.2
GTAAGCGAAAGCTGCTAC ((((((....)))..))),-12.7,41
GCCCAGGGAAACCTGGAC (.(((((....))))).),-13.4,49.4

Sequence,folding enthalpy [1] [kcal/mol],Tm [2] [°C]
GTATTCCGAAAGGAGTAC (((.(((....))).))),-36.7,47.5
GCAGACACGAAAGTGTGC (((..(((....)))))),-15.3,46.8
GGCCTGGGAAACCGGGTC (.((.((....)).)).),-27.7,49
GTTCCAGGAAACTGGAGC (.(((((....))))).),-19.6,47.2
GGTTCACGAAAGTGGACC (((.(((....))).))),-38,63
GTGTTACCGAAAGGTCAC (((..(((....)))))),-23.6,43.6
GTCTTCCGAAAGGACGAC (((.(((....))).))),-40.7,48.6
GCGACCTATCGC ((((....)))),-28.4,49.3
GACGTCCGAAAGGAGTC (((.(((....)))))),-24,49
GCGATCGGAAACAATCGC (((((.(....).))))),-37.6,48.1
GATCTGGTTACAGATC ((((((....)))))),-40.1,59.1
GTCCTACGAAAGTATGAC (((.(((....))).))),-32.3,41.9
GAGAACCGAAAGGTGCTC (((.(((....))).))),-34.3,56.5
GCACTGCGAAAGCCTTGC (((..((....))..))),-21.9,36.6
GTTGGGGGAAACCTCAGC (.((.((....)).)).),-17.4,31
GAGCACGAAAGTGACTC ((((((....))).))),-19.5,47.3
GATCTATATGTAGATC ((((((....)))))),-35.4,45.5
GACGAGGCGAAAGCCGTC (((..(((....)))))),-8.76,51.5
GCTGTGCGAAAGCAAGC (((.(((....)))))),-21.5,51.8
GATCTCACCGAGATC ((((((...)))))),-36.5,55.2
GACGTAGGAAACCACGTC (((((.(....).))))),-29.5,47.2
CGGGACCGGAAACGGCCG (((..(((....)))))),-16.1,48.5
GCATTCGAAAGAAGATGC ((((((....)))..))),-17.7,36.2
